Assay results: ChEMBL document CHEMBL4334459, “Identification of α-Mangostin as a Potential Inhibitor of Microtubule Affinity Regulating Kinase 4” (J Nat Prod, 2019)
Blank lines part the entries; values can stand above or below the molecule they belong to. Calls of active or inactive are those of the source. No cut-off for these calls is given here.

Assays:
[1] = tested on: MCF7; assay: Induction of cell cycle arrest in human MCF7 cells assessed as accumulation at G0/G1 phase at IC50 after 24 hrs by propidium iodide staining based Flow cytometric analysis (reference value: 65%); type: functional
[2] = target: T1, MAP/microtubule affinity-regulating kinase 4 (Homo sapiens, UniProt Q96L34); assay: (§1) Inhibition of recombinant human MARK4 incubated for 2 hrs by [gamma32P]ATP assay
T1 sequence (Q96L34 whole entry): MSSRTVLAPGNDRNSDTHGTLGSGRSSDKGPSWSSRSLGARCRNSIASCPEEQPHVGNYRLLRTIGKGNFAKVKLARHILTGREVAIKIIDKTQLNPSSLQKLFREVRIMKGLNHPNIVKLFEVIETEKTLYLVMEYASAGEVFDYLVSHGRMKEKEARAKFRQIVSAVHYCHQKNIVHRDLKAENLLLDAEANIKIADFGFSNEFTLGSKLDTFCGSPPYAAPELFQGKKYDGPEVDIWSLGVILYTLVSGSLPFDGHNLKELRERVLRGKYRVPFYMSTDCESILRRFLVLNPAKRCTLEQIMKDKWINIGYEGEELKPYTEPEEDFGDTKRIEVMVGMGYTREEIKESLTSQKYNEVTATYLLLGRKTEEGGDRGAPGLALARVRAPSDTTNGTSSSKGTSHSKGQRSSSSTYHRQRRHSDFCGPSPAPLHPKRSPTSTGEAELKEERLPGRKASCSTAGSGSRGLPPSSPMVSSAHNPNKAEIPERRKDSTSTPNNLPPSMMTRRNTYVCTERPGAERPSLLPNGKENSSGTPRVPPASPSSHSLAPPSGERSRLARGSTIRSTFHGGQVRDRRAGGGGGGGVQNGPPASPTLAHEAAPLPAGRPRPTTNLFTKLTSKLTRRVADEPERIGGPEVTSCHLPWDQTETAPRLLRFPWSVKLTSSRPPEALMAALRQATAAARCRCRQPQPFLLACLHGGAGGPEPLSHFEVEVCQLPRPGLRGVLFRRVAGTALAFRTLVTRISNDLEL
Outline: (§2)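 Recombinant human MARK4 was incubated 2 h at 37 °C with 1 mM cold ATP plus [γ-32P]ATP (222 TBq mmol−1), with or without compound. Released 32Pi was separated from ATP by TLC, and spots were quantified as % ATP hydrolysis relative to a 100 nM enzyme positive control. Screening was at a single 10 μM; dose-response used 0.5−10 μM.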

[3] = target: T2, MAP/microtubule affinity-regulating kinase 4 (Homo sapiens) (UniProt Q96L34); assay: as §1; outline: as §2
T2 sequence (whole entry): T1 sequence (Q96L34 whole entry)

[4] = target: T2, MAP/microtubule affinity-regulating kinase 4 (Homo sapiens); assay: Inhibition of recombinant human MARK4 at 10 uM incubated for 2 hrs by [gamma32P]ATP assay; outline: as §2
[5] = tested on: HEK293; assay: Cytotoxicity against human HEK293 cells assessed as reduction in cell viability upto 50 uM after 48 hrs by MTT assay; type: cell-based; conditions: hek293, 48 h
Outline: (§3)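 Cells plated at 9000−10 000 cells/well, grown 24 h, then exposed to 0−50 μM compound for 48 h at 37 °C in 5% CO2, followed by a standard MTT read-out. HEK-293, MCF-7 and HepG2 were kept in DMEM with 10% heat-inactivated FBS and 1% penicillin−streptomycin. Viability is expressed as % of control, mean ± SD, n = 3. Paclitaxel served as positive control.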

[6] = tested on: HepG2; assay: Induction of apoptosis in human HepG2 cells assessed as viable cells at IC50 after 24 hrs by annexin V-FITC/propidium iodide staining based Flow cytometric analysis (reference value: 97.32%); type: functional
[7] = tested on: MCF7; assay: Antiproliferative activity against human MCF7 cells assessed as reduction in cell viability after 48 hrs by MTT assay; type: functional, cell-based; conditions: MCF7, 48 h; outline: as §3
[8] = tested on: HepG2; assay: Induction of cell cycle arrest in human HepG2 cells assessed as accumulation at S phase at IC50 after 24 hrs by propidium iodide staining based Flow cytometric analysis (reference value: 15%); type: functional
[9] = tested on: HepG2; assay: Induction of cell cycle arrest in human HepG2 cells assessed as accumulation at S phase at IC50 after 24 hrs by propidium iodide staining based Flow cytometric analysis (reference value: 25%); type: functional
[10] = tested on: MCF7; assay: Induction of cell cycle arrest in human MCF7 cells assessed as accumulation at S phase at IC50 after 24 hrs by propidium iodide staining based Flow cytometric analysis (reference value: 20%); type: functional
[11] = tested on: HepG2; assay: Induction of cell cycle arrest in human HepG2 cells assessed as accumulation at G0/G1 phase at IC50 after 24 hrs by propidium iodide staining based Flow cytometric analysis (reference value: 60%); type: functional
[12] = target: T2, MAP/microtubule affinity-regulating kinase 4 (Homo sapiens); assay: Binding affinity to recombinant human MARK 4 by fluorescence based Stem-Volme plot analysis
Outline: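 Intrinsic fluorescence of recombinant MARK4 (10 μM) was titrated with increasing ligand, using excitation at 280 nm and emission recorded from 300−400 nm. Quenching was fitted to a modified Stern−Volmer equation, log(Fo−F)/F = log Ka + n log[L]. Ka came from the intercept and n from the slope. Three independent triplicate titrations were averaged.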

[13] = target: T2, MAP/microtubule affinity-regulating kinase 4 (Homo sapiens); assay: Inhibition of MARK4 in human SH-SY5Y cells assessed as reduction in tau phosphorylation at IC50 after 24 hrs by flow cytometric analysis; type: cell-based
Outline: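 SH-SY5Y cells were grown in 1:1 EMEM/F12 with 10% FBS and incubated with IC50 compound. After 24 h, about 1 × 10^6 cells were collected, fixed, and stained with anti-tau primary antibody for 2−3 h at 25 °C. Phospho-tau signal was read by flow cytometry against untreated cells.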

[14] = tested on: MCF7; assay: Induction of apoptosis in human MCF7 cells assessed as viable cells at IC50 after 24 hrs by annexin V-FITC/propidium iodide staining based Flow cytometric analysis (reference value: 99.99%); type: functional
[15] = target: T2, MAP/microtubule affinity-regulating kinase 4 (Homo sapiens); assay: Inhibition of MARK4 in human MCF7 cells assessed as reduction in ROS level at IC50 after 5 to 6 hrs by DCFDA staining using spectroflourimetric analysis; type: cell-based
[16] = target: T2, MAP/microtubule affinity-regulating kinase 4 (Homo sapiens); assay: Inhibition of MARK4 in human HepG2 cells assessed as reduction in ROS level at IC50 after 5 to 6 hrs by DCFDA staining using spectroflourimetric analysis; type: cell-based
[17] = tested on: HepG2; assay: Antiproliferative activity against human HepG2 cells assessed as reduction in cell viability after 48 hrs by MTT assay; type: functional, cell-based; conditions: HepG2, 48 h; outline: as §3
[18] = tested on: MCF7; assay: Induction of apoptosis in human MCF7 cells assessed as apoptotic cells at IC50 after 24 hrs by annexin V-FITC/propidium iodide staining based Flow cytometric analysis (reference value: 0.01%); type: functional
[19] = tested on: MCF7; assay: Inhibition of cell migration in human MCF7 cells at IC50 after 48 hrs by phase contrast inverted microscopic based wound healing assay; type: functional
[20] = tested on: HepG2; assay: Induction of apoptosis in human HepG2 cells assessed as apoptotic cells at IC50 after 24 hrs by annexin V-FITC/propidium iodide staining based Flow cytometric analysis (reference value: 2.68%); type: functional
[21] = tested on: MCF7; assay: Induction of cell cycle arrest in human MCF7 cells assessed as accumulation at G2 phase at IC50 after 24 hrs by propidium iodide staining based Flow cytometric analysis (reference value: 15%); type: functional

IC50 [2]: 1.77 µM | inhibition [3]: Dose-dependent effect | inhibition [4]: Active | IC50 [7]: 9.95 µM | Ka [12]: 5.2 ×10⁷ /M | inhibition [13]: Active | inhibition [15]: Active | inhibition [16]: Active | IC50 [17]: 18.6 µM
Structure (SMILES): COc1c(O)cc2oc3cc(O)c(CC=C(C)C)c(O)c3c(=O)c2c1CC=C(C)C [MANGOSTIN]
Activity [1]: 83% | Activity [5]: Non-Toxic | Activity [6]: 80.3% | Activity [8]: 10% | Activity [9]: 15% | Activity [10]: 10% | Activity [11]: 75% | Activity [14]: 74.1% | Activity [18]: 25.9% | inhibition [19]: Active | Activity [20]: 19.7% | Activity [21]: 7%

inhibition [4]: Active
Structure (SMILES): O=c1oc2c(O)c(O)cc3c(=O)oc4c(O)c(O)cc1c4c23
